Measured values as given in ChEMBL document CHEMBL1133105, “Antimalarial, antitrypanosomal, and antileishmanial activities and cytotoxicity of bis(9-amino-6-chloro-2-methoxyacridines): influence of the linker” (J Med Chem, 2000).

Experiments:
Leishmania infantum [1] = test: Percentage of activity against Leishmania infantum 6.25 uM; format: functional
How it was run: (§1)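 Starch-stimulated mouse peritoneal macrophages, 30 000/well, infected after 24 h with spleen-derived L. infantum amastigotes (10:1) together with 2-fold drug dilutions (12.5–1.56 µM). Incubated 7 days at 37 °C, 5% CO2. Wright-stained slides scored microscopically as % reduction of total parasite load or of infected macrophages. Uninfected treated cultures judged microscopically for macrophage toxicity.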

Trypanosoma brucei [2] = test: Percentage of activity against Trypanosoma brucei at 1.56 uM; format: functional
How it was run: (§2)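 Bloodstream-form T. brucei in HMI-9 medium, 10 000 parasites/well, exposed to 12.5, 6.25, 3.13 and 1.56 µM drug for 4 days. Read-out is % inhibition of parasite multiplication. Macrophage toxicity judged on mouse primary peritoneal macrophages.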

MRC5 [3] = test: Cytotoxicity on MRC-5 cells at 25 uM; format: functional; details: Homo sapiens
How it was run: (§3)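 MRC-5 human diploid embryonic lung cells seeded at 5 000/well, washed after 24 h, then given 2-fold drug dilutions (25, 12.5, 6.25, 3.13 µM) in RPMI + 5% FCS, final DMSO below 0.5%. Incubated 7 days at 37 °C, 5% CO2. MTT colorimetric read-out, scored as % reduction of absorbance at 540 nm versus untreated controls.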

Trypanosoma brucei [4] = test: Percentage of activity against Trypanosoma brucei at 3.13 uM; format: functional; how it was run: as §2
Leishmania infantum [5] = test: Percentage of activity against Leishmania infantum at 1.56 uM; format: functional; how it was run: as §1
Plasmodium falciparum = test: In vitro sensitivity for Plasmodium falciparum FcB1R; format: functional, organism-based
How it was run: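 Asynchronous P. falciparum cultures in human erythrocytes (0.5% parasitemia, 1% haematocrit) exposed to serially diluted drug for 24 h at 37 °C. [3H]hypoxanthine (0.5 µCi/well) then added for a further 24 h. Uptake compared with drug-free controls on the same plate. IC50 taken from the concentration–response curve, averaged over independent experiments. DMSO ≤0.1%.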

Trypanosoma cruzi [6] = test: Percentage of activity against Trypanosoma cruzi at 12.5 uM; Toxic upon mouse primary peritoneal macrophages; format: functional, organism-based
How it was run: (§4)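 Mouse peritoneal macrophages, 30 000/well, infected after 24 h with about 100 000 T. cruzi trypomastigotes per well plus 2-fold drug dilutions (12.5–1.56 µM). Incubated 4 days at 37 °C, 5% CO2. Methanol-fixed, Giemsa-stained and scored microscopically as % reduction of total parasite load (free trypomastigotes plus intracellular amastigotes) versus untreated controls.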

MRC5 [7] = test: Cytotoxicity on MRC-5 cells at 3.13 uM; format: functional; details: Homo sapiens; how it was run: as §3
Trypanosoma cruzi [8] = test: Percentage of activity against Trypanosoma cruzi at 3.13 uM; format: functional; how it was run: as §4
MRC5 [9] = test: Cytotoxicity on MRC-5 cells at 12.5 uM; format: functional; details: Homo sapiens; how it was run: as §3
Trypanosoma cruzi [10] = test: Percentage of activity against Trypanosoma cruzi at 1.56 uM; format: functional; how it was run: as §4
Trypanosoma cruzi [11] = test: Percentage of activity against Trypanosoma cruzi at 6.25 uM Concentration; format: functional; how it was run: as §4
Leishmania infantum [12] = test: Percentage of activity against Leishmania infantum at 12.5 uM Concentration; Toxic upon mouse primary peritoneal macrophages; format: functional, organism-based; how it was run: as §1
Trypanosoma brucei [13] = test: Percentage of activity against Trypanosoma brucei at 6.25 uM; format: functional; how it was run: as §2
Leishmania infantum [14] = test: Percentage of activity against Leishmania infantum at 3.13 uM; format: functional; how it was run: as §1
MRC5 [15] = test: Cytotoxicity on MRC-5 cells at 6.25 uM; format: functional; details: Homo sapiens; how it was run: as §3
Trypanosoma cruzi [16] = test: Percentage of activity against Trypanosoma cruzi at 12.5 uM; format: functional; how it was run: as §4
Trypanosoma brucei [17] = test: Percentage of activity against Trypanosoma brucei at 12.5 uM; format: functional; how it was run: as §2

Compound | IC50 (Plasmodium falciparum) [nM] | Antileishmanial activity (% reduction of parasite load) (Leishmania infantum [1]) [%] | Percent inhibition of parasite multiplication (Trypanosoma brucei [2]) [%] | cytotoxicity at 25 µM (MRC5 [3]) [%] | Parasite growth inhibition (Trypanosoma brucei [4]) [%] | Antileishmanial activity (% reduction of parasite load) (Leishmania infantum [5]) [%] | Cytotoxicity (Trypanosoma cruzi [6]) | cytotoxicity at 3.13 µM (MRC5 [7]) [%] | Reduction of T. cruzi parasite load (Trypanosoma cruzi [8]) [%] | cytotoxicity at 12.5 µM (MRC5 [9]) [%] | Parasite load reduction (Trypanosoma cruzi [10]) [%] | Reduction of T. cruzi parasite load (Trypanosoma cruzi [11]) [%] | Cytotoxicity (Leishmania infantum [12]) | Inhibition of parasite multiplication (Trypanosoma brucei [13]) [%] | Percent antileishmanial activity (reduction of parasite load) (Leishmania infantum [14]) [%] | cytotoxicity at 6.25 µM (MRC5 [15]) [%] | T. cruzi parasite load reduction (Trypanosoma cruzi [16]) [%] | Inhibition of parasite multiplication (Trypanosoma brucei [17]) [%]
COc1ccc2nc3cc(Cl)ccc3c(NCCCN(CCCNc3c4ccc(Cl)cc4nc4ccc(OC)cc34)C(=O)C(CNC(=O)OCC3c4ccccc4-c4ccccc43)NC(=O)OC(C)(C)C)c2c1 (stereo not given) | 71 | 95 | 100 | 68 | 100 | 20 | Toxic | 55 | 20 | 60 | 0 | 90 | Toxic | 100 | 70 | 57 | – | –
COc1ccc2nc3cc(Cl)ccc3c(NCCCN(CCCNc3c4ccc(Cl)cc4nc4ccc(OC)cc34)C(=O)C(CCCCNC(=O)OCC3c4ccccc4-c4ccccc43)NC(=O)OC(C)(C)C)c2c1 (stereo not given) | 273 | 40 | 100 | 100 | 100 | 0 | Toxic | 20 | 20 | 90 | 0 | 80 | Toxic | 100 | 0 | 80 | – | 100
COc1ccc2nc3cc(Cl)ccc3c(NCCCCCCCCNc3c4ccc(Cl)cc4nc4ccc(OC)cc34)c2c1 | 19 | 95 | 100 | 100 | 100 | 70 | Toxic | 20 | 90 | 100 | 70 | 98 | Toxic | 100 | 90 | 100 | – | 100
COc1ccc2nc3cc(Cl)ccc3c(NCCCCCCCCCCCCNc3c4ccc(Cl)cc4nc4ccc(OC)cc34)c2c1 | 176 | 80 | 70 | 100 | 100 | 0 | – | 0 | 0 | 20 | 0 | 40 | Toxic | 100 | 40 | 0 | 90 | 100

Continued, in another order:

IC50 (Plasmodium falciparum) [nM] | Compound | Antileishmanial activity (% reduction of parasite load) (Leishmania infantum [1]) [%] | Percent inhibition of parasite multiplication (Trypanosoma brucei [2]) [%] | cytotoxicity at 25 µM (MRC5 [3]) [%] | Parasite growth inhibition (Trypanosoma brucei [4]) [%] | Antileishmanial activity (% reduction of parasite load) (Leishmania infantum [5]) [%] | Cytotoxicity (Trypanosoma cruzi [6]) | cytotoxicity at 3.13 µM (MRC5 [7]) [%] | Reduction of T. cruzi parasite load (Trypanosoma cruzi [8]) [%] | cytotoxicity at 12.5 µM (MRC5 [9]) [%] | Parasite load reduction (Trypanosoma cruzi [10]) [%] | Reduction of T. cruzi parasite load (Trypanosoma cruzi [11]) [%] | Cytotoxicity (Leishmania infantum [12]) | Inhibition of parasite multiplication (Trypanosoma brucei [13]) [%] | Percent antileishmanial activity (reduction of parasite load) (Leishmania infantum [14]) [%] | cytotoxicity at 6.25 µM (MRC5 [15]) [%] | T. cruzi parasite load reduction (Trypanosoma cruzi [16]) [%] | Inhibition of parasite multiplication (Trypanosoma brucei [17]) [%]
31 | COc1ccc2nc3cc(Cl)ccc3c(NCCCN(CCCNc3c4ccc(Cl)cc4nc4ccc(OC)cc34)C(=O)C(CC(=O)OC3CCCCC3)NC(=O)OC(C)(C)C)c2c1 (stereo not given) | 80 | 100 | 100 | 100 | 20 | – | 40 | 20 | 100 | 0 | 70 | Toxic | 100 | 60 | 100 | 98 | 100
138 | COc1ccc2nc3cc(Cl)ccc3c(NCCCN(CCCNc3c4ccc(Cl)cc4nc4ccc(OC)cc34)C(=O)C(COCc3ccccc3)NC(=O)OC(C)(C)C)c2c1 (stereo not given) | 90 | 100 | 100 | 100 | 40 | Toxic | 100 | 40 | 100 | 0 | 80 | Toxic | 100 | 70 | 100 | – | 100
55 | COc1ccc2nc3cc(Cl)ccc3c(NCCCN(CCCNc3c4ccc(Cl)cc4nc4ccc(OC)cc34)C(=O)C(CNC(=O)OC(C)(C)C)NC(=O)OC(C)(C)C)c2c1 (stereo not given) | 99 | 100 | 70 | 100 | 80 | Toxic | 43 | 40 | 50 | 0 | 80 | Toxic | 100 | 95 | 48 | – | –
57 | COc1ccc2nc3cc(Cl)ccc3c(NCCCCCCCCCCNc3c4ccc(Cl)cc4nc4ccc(OC)cc34)c2c1 | 90 | 100 | 90 | 100 | 20 | – | 0 | 40 | 80 | 0 | 70 | Toxic | 100 | 70 | 0 | 99 | 100
> 500 | COc1ccc2nc3cc(Cl)ccc3c(NCCCN(CCCNc3c4ccc(Cl)cc4nc4ccc(OC)cc34)C(=O)CCN3CCNCC3)c2c1 | 0 | 95 | 15 | 99 | 0 | – | 0 | 0 | 0 | 0 | 0 | Toxic | 100 | 0 | 0 | 90 | –
